This note sets out measurements from the array DNA melting data of Ke et al. (doi:10.1101/2024.01.08.574731).

Series [1] is described as follows: folding enthalpy; higher = less favourable; fluorescence melt of hairpins on a sequencing array, two-state fit. As to conditions: sodium 0.088 M. The essentials:
(§1)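 On a sequenced MiSeq flow cell, library hairpins with annealed Cy3 and quencher oligos were imaged for Cy3 fluorescence in 2.5 °C steps up to 60 °C, in 50 mM Na-HEPES pH 8.0, 25 mM NaCl. Normalisation used pre-quench Cy3 and control constructs. Bootstrapped two-state fits gave melting temperature and folding enthalpy, combined by inverse variance across four replicates and with fitted temperatures raised by 9.35 °C to match UV melts.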

Series [2] is described as follows: melting temperature; fluorescence melt of hairpins on a sequencing array, two-state fit, raised by 9.35 °C to match UV melts. As to conditions: sodium 0.088 M. The essentials: as §1

GGTTAAGGAAACTTAGCC ((.((((....)))).)): the folding enthalpy in series [1] is -28 kcal/mol. For the same sequence, in series [2], the Tm was found to be 38.5 °C.
For GGTTACGAAAGTAAGACC ((((((....)))..))) the same measures were -15 kcal/mol and 34.5 °C.
On the same counts, the results for GGTTACGAAAGTACAACC ((((((....)))..))) are -19.1 kcal/mol and 36.1 °C.
With GGTTACGAAAGTACACC ((((((....))).))), the folding enthalpy in series [1] is -22.7 kcal/mol. The Tm in series [2] turned out to be 42.2 °C.
On the same counts, the results for GGTTACGGAAACGTGACC (((.(((....))).))) are -36.4 kcal/mol and 53.4 °C.
For GGTTACGGAAACGTGATC (.(.(((....))).).) the same measures were -16.3 kcal/mol and 30.4 °C.
On the same counts, the results for GGTTACTCGAAAGAGACC (((..(((....)))))) are -11.8 kcal/mol and 25 °C.
Consider GGTTAGCGAAAGCTCACC (((.(((....))).))), for which the folding enthalpy in series [1] was -26.6 kcal/mol. In addition, the Tm in series [2] turned out to be 49.1 °C.
For GGTTAGGGAAACCTAATC (.(((((....))))).) the same measures were -27.7 kcal/mol and 37.9 °C.
On the same counts, the results for GGTTAGGGAAACTTGACC (((.(.(....).).))) are -18.9 kcal/mol and 28 °C.
On the same counts, the results for GGTTATCGAAAGATTACC (((.(((....))).))) are -31.1 kcal/mol and 43.5 °C.
For the sequence GGTTATGGAAACATAATC (.(((((....))))).), in series [1], the folding enthalpy is -31.2 kcal/mol. Moreover, the Tm in series [2] amounted to 36 °C.
On the same counts, the results for GGTTATGGAAACGTAACC (((((.(....).))))) are -40.6 kcal/mol and 45.8 °C.
On the same counts, the results for GGTTCAGGAAACTGAACC (((((((....))))))) are -41.4 kcal/mol and 63.8 °C.
For GGTTCAGGAAACTGAATC (.(((((....))))).) the same measures were -30.1 kcal/mol and 44.2 °C.
Turning to GGTTCAGGAAACTGAGCC ((.((((....)))).)), in series [1], the folding enthalpy was -30.2 kcal/mol. In addition, in series [2], the Tm was determined as 50 °C.
As for GGTTCCACGAAAGTGACC (((..(((....)))))), the folding enthalpy in series [1] is -15.1 kcal/mol. Besides, in series [2], the Tm came out at 31.6 °C.
On the same counts, the results for GGTTCCCGAAAGGGTACC (((.(((....))).))) are -33.6 kcal/mol and 57.5 °C.
For GGTTCCGAAAGGAGCACC ((((((....)))..))) the same measures were -13.8 kcal/mol and 39.1 °C.
For GGTTCCGAAAGGATAACC ((((((....)))..))), in series [1], the folding enthalpy is -20.5 kcal/mol. Moreover, the Tm in series [2] was 43.5 °C.
For GGTTCCGAAAGGATACC ((((((....))).))) the same measures were -28.1 kcal/mol and 48.8 °C.
For GGTTCCGGAAACGGAATC (.(((((....))))).) the same measures were -23.9 kcal/mol and 51.4 °C.
GGTTCCGGAAACGGGACC (((.(((....))).))): the folding enthalpy in series [1] is -47.1 kcal/mol. The Tm in series [2] worked out at 58.5 °C.
On the same counts, the results for GGTTCGGGAAACCGAATC (.(((((....))))).) are -27.1 kcal/mol and 50.6 °C.
For GGTTCGGGAAACCGAGCC ((.((((....)))).)) the same measures were -40.4 kcal/mol and 58.3 °C.
On the same counts, the results for GGTTCGGGAAACTGAACC (((((.(....).))))) are -47.2 kcal/mol and 53.2 °C.
As for GGTTCGGGAAACTGGACC (((.(.(....).).))), the folding enthalpy in series [1] is -29.2 kcal/mol. Moreover, in series [2], the Tm worked out at 41.2 °C.
On the same counts, the results for GGTTCTGCGAAAGCAACC (((..(((....)))))) are -12.3 kcal/mol and 31.1 °C.
On the same counts, the results for GGTTGAGGAAACCCAACC (((((.(....).))))) are -39.4 kcal/mol and 45.2 °C.
For GGTTGAGGAAACTCAGCC ((.((((....)))).)) the same measures were -33.4 kcal/mol and 50 °C.
GGTTGAGGAAACTCAGTC (..((((....))))..): the folding enthalpy in series [1] is -14.5 kcal/mol. The Tm in series [2] came to 30.9 °C.
For GGTTGAGGAAACTTAACC ((((.((....)).)))) the same measures were -31.9 kcal/mol and 39.8 °C.
On the same counts, the results for GGTTGCACGAAAGTGACC (((..(((....)))))) are -11.2 kcal/mol and 34.2 °C.
For GGTTGCCGAAAGGCTACC (((.(((....))).))) the same measures were -29.6 kcal/mol and 61.8 °C.
With GGTTGCGAAAGCAAACC ((((((....))).))), the folding enthalpy in series [1] is -20 kcal/mol. Further, the Tm in series [2] came to 61.8 °C.
For GGTTGCGAAAGCACTACC ((((((....)))..))) the same measures were -11.9 kcal/mol and 37.4 °C.
For GGTTGCGAAAGCAGGACC ((((((....)))..))) the same measures were -19.2 kcal/mol and 37.8 °C.
Regarding GGTTGCGAAAGCAGTACC ((((((....)))..))), the folding enthalpy in series [1] was -16.9 kcal/mol. Besides, the Tm in series [2] was found to be 43.3 °C.
For GGTTGCGCGAAAGCGACC (((..(((....)))))) the same measures were -18 kcal/mol and 42.8 °C.
For GGTTGCGGAAACACAACC (((((.(....).))))) the same measures were -40 kcal/mol and 48.4 °C.
On the same counts, the results for GGTTGCGGAAACGCAATC (.(((((....))))).) are -28.9 kcal/mol and 54.9 °C.
As for GGTTGCGGAAACGTAACC ((((.((....)).)))), the folding enthalpy in series [1] is -47.9 kcal/mol. In addition, the Tm in series [2] was 54 °C.
On the same counts, the results for GGTTGGAAACAACC (((((....))))) are -29.6 kcal/mol and 54.9 °C.
With GGTTGGGGAAACCCAATC (.(((((....))))).), in series [1], the folding enthalpy is -26.2 kcal/mol. Moreover, in series [2], the Tm stood at 48.7 °C.
For GGTTGGGGAAACCCGACC (((.(((....))).))) the same measures were -32.4 kcal/mol and 56.7 °C.
With GGTTGTGAAAACAACC ((((((....)))))), the folding enthalpy in series [1] was -40.1 kcal/mol. Also, the Tm in series [2] was found to be 61.5 °C.
On the same counts, the results for GGTTGTGGAAACATGACC (((..((....))..))) are -30.9 kcal/mol and 39.2 °C.
On the same counts, the results for GGTTTACGAAAGTAGACC (((.(((....))).))) are -34.9 kcal/mol and 51 °C.
Regarding GGTTTAGGAAACTAGACC (((.(((....))).))), the folding enthalpy in series [1] is -30.2 kcal/mol. For the same sequence, the Tm in series [2] was 37.5 °C.
For GGTTTATCGAAAGATACC (((..(((....)))))) the same measures were -12.3 kcal/mol and 28 °C.
For GGTTTCCGAAAGGATACC (((.(((....))).))) the same measures were -36.7 kcal/mol and 50.5 °C.
As for GGTTTCGAAAGAACACC ((((((....))).))), the folding enthalpy in series [1] is -26.8 kcal/mol. For the same sequence, the Tm in series [2] was 37.6 °C.
With GGTTTCGAAAGAAGACC ((((((....))).))), the folding enthalpy in series [1] is -19.5 kcal/mol. In addition, the Tm in series [2] was determined as 36.8 °C.
With GGTTTCGAAAGAATCACC ((((((....)))..))), in series [1], the folding enthalpy is -13 kcal/mol. In addition, the Tm in series [2] was 26.7 °C.
For GGTTTCGGAAACGAAGCC ((.((((....)))).)) the same measures were -28.2 kcal/mol and 51.4 °C.
For GGTTTGACGAAAGTCACC (((..(((....)))))) the same measures were -10.6 kcal/mol and 30.4 °C.
For GGTTTGCGAAAGCAACC (((.(((....)))))) the same measures were -17.2 kcal/mol and 52.4 °C.
Turning to GGTTTGCGAAAGCAGACC (((.(((....))).))), the folding enthalpy in series [1] is -34.8 kcal/mol. For the same sequence, the Tm in series [2] is 59.5 °C.
GGTTTGGAAACAAACC ((((((....)))))): the folding enthalpy in series [1] is -41.6 kcal/mol. Besides, the Tm in series [2] stood at 56.5 °C.
On the same counts, the results for GGTTTTCGAAAGAAACC (((.(((....)))))) are -23.1 kcal/mol and 44.8 °C.
On the same counts, the results for GGTTTTCGAAAGAAGACC (((.(((....))).))) are -31.4 kcal/mol and 48.1 °C.
On the same counts, the results for GGTTTTCGAAAGAATACC (((.(((....))).))) are -30.8 kcal/mol and 42.3 °C.
GGTTTTGGAAACAAAACC (((((((....))))))): the folding enthalpy in series [1] was -50.2 kcal/mol. The Tm in series [2] worked out at 58.6 °C.
As to GGTTTTGGAAACAGAACC ((((.((....)).)))), the folding enthalpy in series [1] is -36.7 kcal/mol. Also, the Tm in series [2] is 42.1 °C.
For GTAAACGAAAGTTCTTAC ((((((....)))..))) the same measures were -11 kcal/mol and 24.7 °C.
On the same counts, the results for GTAAACGAAAGTTGTAC ((((((....))).))) are -13.7 kcal/mol and 31.2 °C.
For GTAAACGAAAGTTGTTAC ((((((....)))..))) the same measures were -10.1 kcal/mol and 23.7 °C.
As for GTAAACGAAAGTTTATAC ((((((....)))..))), the folding enthalpy in series [1] was -13.4 kcal/mol. Further, the Tm in series [2] worked out at 37.1 °C.
For GTAAACGGAAACGTTTAC (((((((....))))))) the same measures were -47.3 kcal/mol and 57.8 °C.
For GTAAAGCGAAAGCTCTAC (((.(((....))).))) the same measures were -14.5 kcal/mol and 35 °C.
For GTAAATGGAAACATTTAC (((((((....))))))) the same measures were -31.5 kcal/mol and 51.3 °C.
Consider GTAACACCGAAAGGTTAC (((..(((....)))))), for which the folding enthalpy in series [1] was -14.8 kcal/mol. Further, in series [2], the Tm worked out at 35.6 °C.
GTAACAGCGAAAGCTTAC (((..(((....)))))): the folding enthalpy in series [1] is -10.8 kcal/mol. Moreover, the Tm in series [2] was 28.6 °C.
